These results are taken from ChEMBL document CHEMBL2203049, “Novel retinoic acid 4-hydroxylase (CYP26) inhibitors based on a 3-(1H-imidazol- and triazol-1-yl)-2,2-dimethyl-3-(4-(phenylamino)phenyl)propyl scaffold” (Bioorg Med Chem, 2012).

Structures are written as SMILES. pIC50: −log10 of the molar value.

One data set has as its target T1, Cytochrome P450 26A1 (Homo sapiens, UniProt O43174).
T1 sequence (O43174 whole entry): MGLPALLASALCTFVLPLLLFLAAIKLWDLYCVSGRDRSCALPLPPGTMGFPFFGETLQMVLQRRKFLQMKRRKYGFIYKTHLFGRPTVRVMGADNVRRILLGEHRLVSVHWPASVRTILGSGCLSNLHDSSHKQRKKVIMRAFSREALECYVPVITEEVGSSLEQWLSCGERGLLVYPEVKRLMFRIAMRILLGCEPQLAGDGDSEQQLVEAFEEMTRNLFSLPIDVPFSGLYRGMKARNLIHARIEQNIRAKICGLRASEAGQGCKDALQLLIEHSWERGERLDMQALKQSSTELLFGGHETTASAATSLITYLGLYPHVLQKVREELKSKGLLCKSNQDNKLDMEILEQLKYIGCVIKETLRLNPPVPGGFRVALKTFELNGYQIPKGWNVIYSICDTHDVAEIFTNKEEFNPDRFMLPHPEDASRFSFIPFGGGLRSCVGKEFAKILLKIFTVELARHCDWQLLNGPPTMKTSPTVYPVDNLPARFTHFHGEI
In words: Inhibition of CYP26A1 in human MCF7 cell microsomes using [3H]ATRA as substrate after 1 hr by scintillation counter analysis. More on the design: species or system Microsome. The method in brief: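 MCF-7 cells (RPMI 1640, 10% FCS, 2 mM L-glutamine, 37 °C, 5% CO₂) pretreated 24 h with 1 µM RA to induce CYP26; microsomes by differential centrifugation, activity normalised by cytochrome c reductase. 50 µg microsomal protein, 2 mM NADPH, 10 nM ATRA plus 0.1 µCi ³H-ATRA, pH 7.4 Tris/KCl/MgCl₂/BSA, inhibitor 1–1000 nM, 1 h 37 °C; acetonitrile quench, C18 HPLC, flow scintillation; inhibition from metabolite peak area fraction versus no-inhibitor control.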

The next data set concerns the target Cytochrome P450 3A4 (Homo sapiens, UniProt P08684). The data set is described as follows: Inhibition of CYP3A4 in human liver microsomes. It counts as ADME, Microsome. On the technique in general: Liver microsomes are vesicles of endoplasmic reticulum, rich in cytochrome P450 enzymes.
The target of the next data set is T2, Cytochrome P450 1A2 (Homo sapiens, UniProt P05177).
T2 sequence (P05177 whole entry): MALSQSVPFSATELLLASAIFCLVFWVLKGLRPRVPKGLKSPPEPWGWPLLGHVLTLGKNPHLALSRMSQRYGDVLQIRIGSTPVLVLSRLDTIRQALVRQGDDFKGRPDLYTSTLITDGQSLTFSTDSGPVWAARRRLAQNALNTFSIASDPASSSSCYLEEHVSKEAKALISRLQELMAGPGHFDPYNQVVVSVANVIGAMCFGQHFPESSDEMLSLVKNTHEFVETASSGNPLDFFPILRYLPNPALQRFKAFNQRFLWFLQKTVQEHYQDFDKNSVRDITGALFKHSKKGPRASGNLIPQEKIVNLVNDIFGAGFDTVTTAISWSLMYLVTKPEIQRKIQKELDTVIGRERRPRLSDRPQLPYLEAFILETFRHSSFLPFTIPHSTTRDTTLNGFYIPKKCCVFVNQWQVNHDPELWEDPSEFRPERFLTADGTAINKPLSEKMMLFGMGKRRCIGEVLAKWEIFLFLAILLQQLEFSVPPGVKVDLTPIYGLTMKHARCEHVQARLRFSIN
The data set is described as follows: Inhibition of CYP1A2 in human liver microsomes. It counts as ADME, Microsome.

The target of another data set is Cytochrome P450 2C9 (Homo sapiens, UniProt P11712). The data set is described as follows: Inhibition of CYP2C9 in human liver microsomes. The data set is classed as ADME, Microsome.
Sequence of Cytochrome P450 2C9 (P11712 whole entry): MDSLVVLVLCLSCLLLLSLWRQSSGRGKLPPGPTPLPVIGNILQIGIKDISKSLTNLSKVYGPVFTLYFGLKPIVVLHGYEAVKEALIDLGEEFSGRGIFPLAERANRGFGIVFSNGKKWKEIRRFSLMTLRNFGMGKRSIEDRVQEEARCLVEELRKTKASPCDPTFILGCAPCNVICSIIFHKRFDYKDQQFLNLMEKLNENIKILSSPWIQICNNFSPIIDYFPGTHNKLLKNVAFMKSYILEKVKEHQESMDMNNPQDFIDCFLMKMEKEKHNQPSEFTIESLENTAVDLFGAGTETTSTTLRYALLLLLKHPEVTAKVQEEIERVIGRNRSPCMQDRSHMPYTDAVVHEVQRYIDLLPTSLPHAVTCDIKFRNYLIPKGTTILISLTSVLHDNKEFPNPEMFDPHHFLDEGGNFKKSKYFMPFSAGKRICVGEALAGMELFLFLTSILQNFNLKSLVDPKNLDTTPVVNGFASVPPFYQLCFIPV
The target of a further data set is CYP2C19 (Homo sapiens, UniProt P33261). In words: Inhibition of CYP2C19 in human liver microsomes at 0.4 uM. The data set is classed as ADME, Microsome.
Sequence of CYP2C19 (P33261 whole entry): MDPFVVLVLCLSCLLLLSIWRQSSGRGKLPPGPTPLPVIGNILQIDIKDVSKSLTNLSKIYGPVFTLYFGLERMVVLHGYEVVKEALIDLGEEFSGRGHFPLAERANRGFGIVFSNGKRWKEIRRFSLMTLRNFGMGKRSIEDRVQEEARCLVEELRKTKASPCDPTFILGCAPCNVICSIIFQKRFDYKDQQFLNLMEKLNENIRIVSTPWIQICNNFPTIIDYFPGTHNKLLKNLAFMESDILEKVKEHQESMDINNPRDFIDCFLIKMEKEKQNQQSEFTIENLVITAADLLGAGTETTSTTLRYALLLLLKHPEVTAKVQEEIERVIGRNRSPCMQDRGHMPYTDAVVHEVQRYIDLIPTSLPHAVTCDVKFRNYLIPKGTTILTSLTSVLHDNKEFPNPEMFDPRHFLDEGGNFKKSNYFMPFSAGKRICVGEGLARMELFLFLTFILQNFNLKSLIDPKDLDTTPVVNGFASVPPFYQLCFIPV
A further data set concerns the target Cytochrome P450 2D6 (Homo sapiens, UniProt P10635). The data set is described as follows: Inhibition of CYP2D6 in human liver microsomes. The data set is classed as ADME, Microsome.
Another data set concerns the target Cytochrome P450 2C19 (Homo sapiens, UniProt P33261). The data set is described as follows: Inhibition of CYP2C19 in human liver microsomes. The data set is classed as ADME, Microsome.
Data set [1] can be described thus: Selectivity ratio of IC50 for CYP2C9 in human liver microsomes to IC50 for CYP26A1 in human MCF7 cell microsomes.
The nature of data set [2]: Selectivity ratio of IC50 for CYP3A4 in human liver microsomes to IC50 for CYP26A1 in human MCF7 cell microsomes.
The target in the next data set is CYP3A4 (Homo sapiens, UniProt P08684). The data set is described as follows: Inhibition of CYP3A4 in human liver microsomes at 0.4 uM. The data set is classed as ADME, Microsome.
Sequence of CYP3A4 (P08684 whole entry): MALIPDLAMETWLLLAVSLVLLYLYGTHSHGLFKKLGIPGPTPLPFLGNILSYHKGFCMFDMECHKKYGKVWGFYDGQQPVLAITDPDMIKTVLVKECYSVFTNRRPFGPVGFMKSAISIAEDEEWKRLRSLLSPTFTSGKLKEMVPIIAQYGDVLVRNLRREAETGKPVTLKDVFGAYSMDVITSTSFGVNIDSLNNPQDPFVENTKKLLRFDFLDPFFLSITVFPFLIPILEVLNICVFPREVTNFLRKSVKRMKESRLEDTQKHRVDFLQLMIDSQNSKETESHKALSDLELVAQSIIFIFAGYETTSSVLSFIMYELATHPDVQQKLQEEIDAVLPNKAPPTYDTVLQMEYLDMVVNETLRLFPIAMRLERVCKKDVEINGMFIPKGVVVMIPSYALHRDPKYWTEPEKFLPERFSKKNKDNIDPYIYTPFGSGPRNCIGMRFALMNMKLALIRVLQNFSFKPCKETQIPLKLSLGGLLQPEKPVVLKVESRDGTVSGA
Data set [3] is described as follows: Selectivity ratio of IC50 for CYP1A2 in human liver microsomes to IC50 for CYP26A1 in human MCF7 cell microsomes.
Another data set concerns the target CYP2C9 (Homo sapiens, UniProt P11712). The data set is described as follows: Inhibition of CYP2C9 in human liver microsomes at 0.4 uM. It counts as ADME, Microsome.
Another data set concerns the target T3, CYP1A2 (Homo sapiens, UniProt P05177).
T3 sequence (P05177 whole entry): T2 sequence (P05177 whole entry)
The data set is described as follows: Inhibition of CYP1A2 in human liver microsomes at 0.4 uM. The data set is classed as ADME, Microsome.

In another data set the target is CYP2D6 (Homo sapiens, UniProt P10635). The data set is described as follows: Inhibition of CYP2D6 in human liver microsomes at 0.4 uM. It counts as ADME, Microsome.
Sequence of CYP2D6 (P10635 whole entry): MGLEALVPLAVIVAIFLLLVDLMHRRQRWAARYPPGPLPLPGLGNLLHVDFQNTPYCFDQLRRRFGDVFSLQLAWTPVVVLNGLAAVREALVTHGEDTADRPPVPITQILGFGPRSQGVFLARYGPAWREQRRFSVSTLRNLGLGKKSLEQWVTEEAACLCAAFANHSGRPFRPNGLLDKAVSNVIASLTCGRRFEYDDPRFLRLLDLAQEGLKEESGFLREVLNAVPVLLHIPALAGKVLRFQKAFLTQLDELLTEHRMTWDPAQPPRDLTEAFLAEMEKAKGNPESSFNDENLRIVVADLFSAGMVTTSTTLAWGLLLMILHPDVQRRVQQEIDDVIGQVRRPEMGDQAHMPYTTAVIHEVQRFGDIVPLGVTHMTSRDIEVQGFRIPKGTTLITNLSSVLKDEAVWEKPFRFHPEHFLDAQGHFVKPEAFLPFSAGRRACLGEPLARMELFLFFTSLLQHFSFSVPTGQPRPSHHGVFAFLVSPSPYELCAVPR
Data set [4] can be described thus: Selectivity ratio of IC50 for CYP2D6 in human liver microsomes to IC50 for CYP26A1 in human MCF7 cell microsomes.

Sequence of CYP2C9 (P11712 whole entry): as the sequence (P11712 whole entry) above
Sequence of Cytochrome P450 2D6 (P10635 whole entry): as the sequence (P10635 whole entry) above
Sequence of Cytochrome P450 3A4 (P08684 whole entry): as the sequence (P08684 whole entry) above
Sequence of Cytochrome P450 2C19 (P33261 whole entry): as the sequence (P33261 whole entry) above

By pIC50 is commonly meant −log10 of the IC50, conventionally taken in molar units. The low end stands for a large IC50, the high end for a small IC50. On to `CCNC(=O)C(C)(C)C(c1ccc(Nc2ccccc2)cc1)n1ccnc1` (stereo not drawn), for which the pIC50 on Cytochrome P450 26A1 was 6.60.
The molecule `COC(=O)C(C)(C)C(c1ccc(Nc2ccc(C(C)=O)cc2)cc1)n1cncn1` (stereo not drawn) showed a negative-log IC50 (pIC50) on Cytochrome P450 26A1 of 7.02.
`CNC(=O)C(C)(C)C(c1ccc(Nc2ccc(OC)cc2)cc1)n1ccnc1` (stereo not drawn) had a pIC50 on Cytochrome P450 26A1 of under 6.00.
Same read-out and setting: next, `CC(C)(C(=O)O)C(c1ccc(Nc2ccccc2)cc1)n1ccnc1` (stereo not drawn): under 6.00; `CNC(=O)C(C)(C)C(c1ccc(Nc2ccccc2)cc1)n1ccnc1` (stereo not drawn): 6.70.
Broadly, the inhibition is how much of the control response was suppressed. Read a high inhibition as strong suppression. Consider `COC(=O)C(C)(C)C(c1ccc(Nc2ccccc2)cc1)n1cncn1` (stereo not drawn), for which the pIC50 against Cytochrome P450 3A4 was 6.70; against Cytochrome P450 1A2 it was 5.07; at Cytochrome P450 2C9 it was 5.04; against Cytochrome P450 2D6, 5.89; at Cytochrome P450 2C19 it was 5.38; against Cytochrome P450 26A1, 7.89. Besides, the inhibition at 0.4 µM on CYP2C19 came to 19%; on CYP3A4 it was 47%; against CYP2C9, 19%; against CYP1A2, 10%; against CYP2D6 it was 13%. Moreover, the “Ratio IC50” value was over 100 in data set [1], 15 in data set [2], over 100 in data set [3] and over 100 in data set [4].
On to `C[C@H]([C@@H](c1ccc(Nc2nc3ccccc3s2)cc1)n1cncn1)N(C)C`, for which the inhibition at 0.4 µM amounted to 17% on CYP2C19; 83% against CYP3A4; 3% against CYP2C9; 6% on CYP1A2; 27% on CYP2D6.
For the molecule `CC(C)(C(=O)O)C(c1ccc(Nc2ccc(C(=O)O)cc2)cc1)n1cncn1` (stereo not drawn), the negative-log IC50 (pIC50) at Cytochrome P450 26A1 is 7.07.
Same read-out and setting: next, `CNC(=O)C(C)(C)C(c1ccc(Nc2ccc(Cl)cc2)cc1)n1ccnc1` (stereo not drawn): 6.00; `CNC(=O)C(C)(C)C(c1ccc(Nc2ccccc2)cc1)n1cncn1` (stereo not drawn): 6.00.
